Calls of active or inactive are those of the source. The calls are words filed in the database; no cut-off is given here. Starred links: 1 amine or outer side, 2 acyl side, 3 side chain; linkers in the order of their positions; H or OH if unused. Non-standard residues stand in square brackets, D forms with d. Residues, ends and D or L forms follow the SMILES beside them. Phe(4-Br) = N[C@@H](Cc1ccc(Br)cc1)C(=O)O; X1 = N=C(N)NCCCN(N[*:1])C(=O)[*:2]; pGlu = O=C1CC[C@@H](C(=O)O)N1; Nle = CCCC[C@H](N)C(=O)O; Aib = CC(C)(N)C(=O)O
How the values were obtained:
Neprilysin [1] = molecular target: T1, Neprilysin (Homo sapiens, UniProt P08473); assay: Drug metabolism assessed as recombinant human NEP-medited peptide proteolysis at 1 mM up to 72 hrs by LC-MS analysis; assay type: ADME; conditions: 1000 µM
Summary of the method: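 Recombinant human NEP, 3.1 nM final in 100 mM Tris, 100 mM NaCl, 10 μM ZnCl2, pH 7.5, preincubated 10 min at 37 °C. Then 5 μL of 1 mM peptide stock and dansyl-YVG internal standard added; incubated at 37 °C for up to 72 h. Extracted-ion LC−MS ratio of parent to standard compared with 0 h and converted to percent cleaved.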

Neprilysin [2] = molecular target: T1, Neprilysin; assay: Drug degradation in human plasma assessed as NEP-mediated degradation by measuring amount of apelin remaining after 60 mins by RP-HPLC analysis; assay type: ADME; conditions: 1 h
Summary of the method: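 Human plasma (20 μL) prewarmed to 37 °C, then 5 μL of 400 μM peptide added and incubated for set times; done in triplicate. Quenched with 10% aqueous TFA, dansyl-YVG internal standard added, and peptides recovered on a C18 spin column with 40% acetonitrile/0.1% TFA. Analysed by C18 RP-HPLC; peptide/standard peak-area ratio compared with the 0 min ratio.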

Neprilysin [3] = molecular target: T1, Neprilysin; assay: Inhibition of recombinant human NEP using pyr-1-apelin-13 as substrate assessed as peptide degradation at 1 mM preincubated for 10 mins followed by substrate addition measured after 72 hrs by LC-MS analysis; conditions: 1000 µM
Summary of the method: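 Recombinant human NEP, 3.1 nM in Tris/NaCl/10 μM ZnCl2 buffer, pH 7.5, preincubated 10 min at 37 °C with 5 μL of 1 mM analogue stock (equimolar to substrate) plus dansyl-YVG standard. Then 5 μL of 1 mM pyr-1-apelin-13 added. Aliquots taken at 0, 1, 4, 24 and 72 h and analysed by LC−MS; duplicate per time point.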

Mus musculus [4] = assay: Cardiovascular activity in anesthetized mouse assessed as increase in heart rate at 1.4 uM/kg, iv relative to control; assay type: functional, organism-based
Summary of the method: (§1)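 Mice under 1.5% isoflurane, body temperature held at 36 °C on a heating pad. Aorta cannulated via the right carotid artery with a 1.2F PV loop catheter to record arterial pressure and heart rate continuously. Peptide given systemically through the right internal jugular vein.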

Mus musculus [5] = assay: Cardiovascular activity in anesthetized mouse assessed as decrease in blood pressure at 1.4 uM/kg, iv relative to control; assay type: functional, organism-based; summary of the method: as §1
Heart [6] = assay: Cardioprotective activity against Langendorff isolated mouse heart ischemia-reperfusion model assessed as maximum derivative change in systolic pressure over time at 1 uM administered for 10 mins during start of 40 mins reperfusion period post 30 mins ischemic induction; assay type: functional, tissue-based
Summary of the method: (§2)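 Mouse hearts (heparinized, isoflurane 1.5−2%) excised and Langendorff-perfused at constant 80 mmHg with modified Krebs−Henseleit buffer, 37 °C, 95% O2/5% CO2, pH 7.4. After 10 min baseline, 30 min global ischemia, then 40 min reperfusion. Peptide at 1 μM given for the first 10 min of reperfusion, with saline sham and native apelin-17 as controls. Left ventricular function recorded continuously.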

Heart [7] = assay: Cardioprotective activity against Langendorff isolated mouse heart ischemia-reperfusion model assessed as improvement in LVDP at 1 uM administered for 10 mins during start of 40 mins reperfusion period post 30 mins ischemic induction; assay type: functional, tissue-based; summary of the method: as §2
Heart [8] = assay: Cardioprotective activity against Langendorff isolated mouse heart ischemia-reperfusion model assessed as improvement in RPP at 1 uM administered for 10 mins during start of 40 mins reperfusion period post 30 mins ischemic induction; assay type: functional, tissue-based; summary of the method: as §2
Heart [9] = assay: Cardioprotective activity against Langendorff isolated mouse heart ischemia-reperfusion model assessed as minimum derivative change in diastolic pressure over time at 1 uM administered for 10 mins during start of 40 mins reperfusion period post 30 mins ischemic induction; assay type: functional, tissue-based; summary of the method: as §2
Mus musculus [10] = assay: Cardiotoxicity in anesthetized mouse assessed as induction of tachycardia at 1.4 uM/kg, iv relative to control; assay type: toxicity, organism-based; conditions: in vivo, 1.4 µmol/kg; summary of the method: as §1

T1 sequence (P08473 whole entry): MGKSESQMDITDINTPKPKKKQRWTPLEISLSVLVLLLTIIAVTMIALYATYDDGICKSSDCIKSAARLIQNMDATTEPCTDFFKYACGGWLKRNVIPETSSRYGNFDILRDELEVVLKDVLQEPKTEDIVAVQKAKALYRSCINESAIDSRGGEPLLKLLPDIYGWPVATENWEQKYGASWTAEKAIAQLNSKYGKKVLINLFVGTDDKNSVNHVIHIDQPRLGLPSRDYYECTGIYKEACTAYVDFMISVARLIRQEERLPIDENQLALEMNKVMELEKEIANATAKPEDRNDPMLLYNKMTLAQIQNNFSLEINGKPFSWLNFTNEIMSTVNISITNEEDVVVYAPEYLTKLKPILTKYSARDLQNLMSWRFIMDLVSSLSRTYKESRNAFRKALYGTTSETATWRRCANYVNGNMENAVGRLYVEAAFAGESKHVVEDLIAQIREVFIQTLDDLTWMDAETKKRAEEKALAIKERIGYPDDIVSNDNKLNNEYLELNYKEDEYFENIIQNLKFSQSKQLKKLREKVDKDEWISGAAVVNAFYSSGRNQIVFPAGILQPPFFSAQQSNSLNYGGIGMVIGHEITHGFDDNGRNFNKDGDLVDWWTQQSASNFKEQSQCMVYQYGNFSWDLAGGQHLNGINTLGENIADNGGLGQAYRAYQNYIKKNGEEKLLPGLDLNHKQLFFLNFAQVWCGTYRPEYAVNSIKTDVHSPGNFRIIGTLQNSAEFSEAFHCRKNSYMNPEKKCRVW

Drug metabolism (Neprilysin [1]) | Drug degradation (Neprilysin [2]) | inhibition (INH) (Neprilysin [3]) | Compound | Activity (Mus musculus [4]) | Activity (Mus musculus [5]) | Activity (Heart [6]) | Activity (Heart [7]) | Activity (Heart [8]) | Activity (Heart [9]) | Activity (Mus musculus [10])
Metabolite_Notdetected | 59% | Not Active | CCCC[C@H](NC(=O)[C@@H]1CCCN1C(=O)CNC(=O)[C@H](CCCCN)NC(=O)[C@H](Cc1c[nH]cn1)NC(=O)[C@H](CO)NC(=O)[C@H](CC(C)C)N(C)C(=O)[C@H](CCCNC(=N)N)NC(=O)[C@@H]1CCCN1C(=O)[C@H](CCCNC(=N)N)NC(=O)[C@@H]1CCC(=O)N1)C(=O)NC(C)(C)C(=O)N[C@@H](Cc1ccc(Br)cc1)C(=O)O | Active | inactive |  |  |  |  | 
Metabolite_Detected | 65% |  | CCCC[C@H](NC(=O)[C@@H]1CCCN1C(=O)CNC(=O)[C@H](CCCCN)NC(=O)[C@H](Cc1c[nH]cn1)NC(=O)[C@H](CO)NC(=O)[C@H](CC(C)C)NC(=O)[C@H](CCCNC(=N)N)NC(=O)[C@@H]1CCCN1C(=O)[C@H](CCCNC(=N)N)NC(=O)[C@@H]1CCC(=O)N1)C(=O)NC(C)(C)C(=O)N[C@@H](Cc1ccc(Br)cc1)C(=O)O | inactive | inactive |  |  |  |  | 
Metabolite_Notdetected | 38% | Not Active | CCCC[C@H](NC(=O)[C@@H]1CCCN1C(=O)CNC(=O)[C@H](CCCCN)NC(=O)[C@H](Cc1c[nH]cn1)NC(=O)[C@H](CO)NC(=O)[C@](C)(CC(C)C)NC(=O)[C@H](CCCNC(=N)N)NC(=O)[C@@H]1CCCN1C(=O)[C@H](CCCNC(=N)N)NC(=O)[C@@H]1CCC(=O)N1)C(=O)NC(C)(C)C(=O)N[C@@H](Cc1ccc(Br)cc1)C(=O)O | Active |  |  |  |  |  | 
Metabolite_Notdetected | 94% | Not Active | CCCC[C@H](NC(=O)[C@@H]1CCCN1C(=O)CNC(=O)[C@H](CCCCN)NC(=O)[C@H](Cc1c[nH]cn1)NC(=O)[C@H](CO)NC(=O)[C@H](CC(C)C)NC(=O)N(CCCNC(=N)N)NC(=O)[C@@H]1CCCN1C(=O)[C@H](CCCNC(=N)N)NC(=O)[C@H](CCC(N)=O)NC(=O)[C@H](CCCNC(=N)N)NC(=O)[C@H](CCCNC(=N)N)NC(=O)[C@H](Cc1ccccc1)NC(=O)[C@@H](N)CCCCN)C(=O)NC(C)(C)C(=O)N[C@@H](Cc1ccc(Br)cc1)C(=O)O (H-KFRRQRP[X1]LSHKGP[Nle][Aib][Phe(4-Br)]-OH) |  | Active | Active | Active | Active | Active | Toxic
Metabolite_Notdetected | 57% | Not Active | CCCC[C@H](NC(=O)[C@@H]1CCCN1C(=O)CNC(=O)[C@H](CCCCN)NC(=O)[C@H](Cc1c[nH]cn1)NC(=O)[C@H](CO)NC(=O)[C@H](CC(C)C)NC(=O)N(CCCNC(=N)N)NC(=O)[C@@H]1CCCN1C(=O)[C@H](CCCNC(=N)N)NC(=O)[C@@H]1CCC(=O)N1)C(=O)NC(C)(C)C(=O)N[C@@H](Cc1ccc(Br)cc1)C(=O)O ([pGlu]RP[X1]LSHKGP[Nle][Aib][Phe(4-Br)]-OH) | Active |  |  |  |  |  | 

From ChEMBL document CHEMBL4038314, “Synthetic Modification within the "RPRL" Region of Apelin Peptides: Impact on Cardiovascular Activity and Stability to Neprilysin and Plasma Degradation” (J Med Chem, 2017)
